This sample holds only a part of the variants without activity.
B1: tRNA (parent)
chain: CUCUCGGUAGCCAAGUUGGUUUAAGGCGCAAGACUUUAAUUUAUCACUACGAAAUCUUGAGAUCGGGCGUUCGACUCGCCCCCGGGAGAUUUUUUCCUCGAGCAA

Variants of: B1
Assay: nonsense suppression (GFP-seq) (ratio to wild type); higher = more function; SUP4oc tRNA, yeast GFP reporter sort-seq
Summary of the method: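 Sorted GFP/RFP bins of yeast were each Illumina-sequenced with a phred ≥30 cutoff; the cells held a genome-integrated ochre-suppressor tRNA variant from a library with ~3% random mutations, a galactose-driven GFP ochre reporter, and RFP. Culture was in raffinose/galactose medium containing 80 mg/L adenine. Nonsense suppression, termed GFPSEQ, is the median GFP/RFP of the bins weighted by each variant's estimated cell share per bin, relative to the unmutated parent tRNA, for variants reaching ≥100 reads and ≥30 cells.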

Compared with U20C A54G, U22C U58G is lower in nonsense suppression: 0.052 for the first, no more than 0.026 for the second.

Compared with U2A C34G G85C A89C, U58G G66C C80G is lower in nonsense suppression: 0.25 for the first, 0.0324 for the second.

First: G85U G88A
Second: G7C A14G U22A A24U G85C
The nonsense suppression of the first is higher: 0.0446 for the first, no more than 0.026 for the second.

U8A G32A and C27G U71G cannot be ordered by nonsense suppression: no more than 0.026 for the first, no more than 0.026 for the second.

A9U U55A and A30U C77U cannot be ordered by nonsense suppression: no more than 0.026 for the first, no more than 0.026 for the second.

Going from C12U U16C to U8A G10A G65A G85U, the nonsense suppression falls from 0.853 to no more than 0.026.

C5G A33G G65A G66C and A23G C56A U63G cannot be ordered by nonsense suppression: no more than 0.026 for the first, no more than 0.026 for the second.

Compared with C1G U20C, U17A C34U A74U is lower in nonsense suppression: 0.0266 for the first, no more than 0.026 for the second.

U55C U58A G67U and G25U C34A U71A U76A cannot be ordered by nonsense suppression: no more than 0.026 for the first, no more than 0.026 for the second.

Going from C12A A24C to G25C C77U C80G, the nonsense suppression falls from 0.035 to no more than 0.026.

First: C12A G28C A31G U57G
Second: G28A
The nonsense suppression of the first is lower: no more than 0.026 for the first, 0.975 for the second.

C79A C83A and U76A cannot be ordered by nonsense suppression: no more than 0.026 for the first, no more than 0.026 for the second.

G10C C79U and C12A U35A C81G cannot be ordered by nonsense suppression: no more than 0.026 for the first, no more than 0.026 for the second.

C1G U58C A62U G78U and C1G A87G cannot be ordered by nonsense suppression: no more than 0.026 for the first, no more than 0.026 for the second.

Going from A54U U63C to U4C U22G G26U G73C G78C, the nonsense suppression falls from 0.798 to no more than 0.026.

Going from A30U C79U to C3G U8G, the nonsense suppression falls from 0.144 to no more than 0.026.

First: A23U U63A
Second: G61A G65C G69A C80U
The nonsense suppression of the first is higher: 0.207 for the first, no more than 0.026 for the second.

G10U C77G and C11U C29G cannot be ordered by nonsense suppression: no more than 0.026 for the first, no more than 0.026 for the second.

Compared with C64G G66U A87G, U21G A60U is higher in nonsense suppression: no more than 0.026 for the first, 0.96 for the second.

Compared with U4G G85C, G6C C77G is lower in nonsense suppression: 0.813 for the first, no more than 0.026 for the second.

First: G19A U63G
Second: G65U G67A
The nonsense suppression of the first is higher: 0.143 for the first, no more than 0.026 for the second.

Compared with G15A G28A C75A, G15A A31U U35C U76G C83U is lower in nonsense suppression: 0.24 for the first, no more than 0.026 for the second.

Compared with A13C U57C, C29U G61C is lower in nonsense suppression: 0.0326 for the first, 0.0261 for the second.

Compared with U4C G78C, C75G is lower in nonsense suppression: 1.06 for the first, 1.04 for the second.

First: U20C C27G
Second: A30G A74G
The nonsense suppression of the first is lower: no more than 0.026 for the first, 0.098 for the second.

Going from A74G G78C to U4A C11A A14U, the nonsense suppression falls from 0.0343 to no more than 0.026.

C5A U55C A89G and G32U A54C C81G cannot be ordered by nonsense suppression: no more than 0.026 for the first, no more than 0.026 for the second.

Going from C80U G88A to G15U U21A U55G, the nonsense suppression falls from 0.0263 to no more than 0.026.

Going from A60C G61U to U4A C83G G88C, the nonsense suppression falls from 0.768 to no more than 0.026.

Going from A33G G66C to G61C C64U C68G G84A, the nonsense suppression falls from 0.0263 to no more than 0.026.

Going from G73A C79U to G73A G85A, the nonsense suppression rises from 0.207 to 1.03.

Going from C3G A24C A31C to A62U C75G, the nonsense suppression rises from no more than 0.026 to 0.201.

U4A G7U U76A and C82A C83U cannot be ordered by nonsense suppression: no more than 0.026 for the first, no more than 0.026 for the second.

Compared with G86U A87U, G61A A62C is higher in nonsense suppression: no more than 0.026 for the first, 0.0863 for the second.

First: G78A C82G
Second: U35C U63G
The nonsense suppression of the first is higher: 0.0423 for the first, 0.0352 for the second.

C5U A14G U55G and G18C A54C G84U cannot be ordered by nonsense suppression: no more than 0.026 for the first, no more than 0.026 for the second.

Going from A23C A30U C34G U70C C72G to A60G U71C, the nonsense suppression rises from no more than 0.026 to 0.0362.

Compared with A9G U22G, C5A A30G is lower in nonsense suppression: 0.254 for the first, 0.0272 for the second.

G18A G25U G67C and G19C A30U cannot be ordered by nonsense suppression: no more than 0.026 for the first, no more than 0.026 for the second.

Compared with C5G U57G U71G, U21C U22A is higher in nonsense suppression: no more than 0.026 for the first, 1.14 for the second.

First: G61U A62U
Second: U16C U17G
The nonsense suppression of the first is lower: 0.0397 for the first, 1.07 for the second.

First: U21C C82U
Second: U17C U63G
The nonsense suppression of the first is higher: 1.15 for the first, 0.804 for the second.

First: U4C A24C
Second: C12G A54G U57G A60U C77U
The nonsense suppression of the first is higher: 1.06 for the first, no more than 0.026 for the second.

Compared with G7A A9C A54G, C5U G85U is higher in nonsense suppression: no more than 0.026 for the first, 0.0303 for the second.

Compared with G61C G85C, A24U C75U C81U is lower in nonsense suppression: 0.045 for the first, no more than 0.026 for the second.

Going from A30G U71A to U22C C56U, the nonsense suppression rises from 0.05 to 0.0509.

Compared with C1A A23C C77A, C29U U76A is higher in nonsense suppression: no more than 0.026 for the first, 0.224 for the second.

Going from A9G U16A to C1G G61A G78U A87C, the nonsense suppression falls from 0.845 to no more than 0.026.

First: C3A G6A U71G
Second: U4C A13G
The nonsense suppression of the first is lower: no more than 0.026 for the first, 0.774 for the second.

Compared with U17G A33U U63G C68A U71G, U16A U21G is higher in nonsense suppression: no more than 0.026 for the first, 0.752 for the second.

Compared with A13U U21A, A24U U63A is lower in nonsense suppression: 0.803 for the first, 0.119 for the second.

Compared with U16C A54C, A14U G18C C80U is lower in nonsense suppression: 1.22 for the first, no more than 0.026 for the second.

U8A G25C and U63G G66U G84A cannot be ordered by nonsense suppression: no more than 0.026 for the first, no more than 0.026 for the second.

A54C C68G and C12U G18U A30C G84A A89C cannot be ordered by nonsense suppression: no more than 0.026 for the first, no more than 0.026 for the second.

Compared with U4A U17G G69A G78U, G61A C72U is higher in nonsense suppression: no more than 0.026 for the first, 0.0666 for the second.

Going from U20G U63A to A54C C75U, the nonsense suppression rises from 1.06 to 1.22.

Compared with U20A G28C, U4A A31U is lower in nonsense suppression: 0.182 for the first, 0.0312 for the second.

Going from C1U C3A U8A U17C to U58C G61C, the nonsense suppression rises from no more than 0.026 to 0.0324.

Compared with G25A U57C, U4A A30G is higher in nonsense suppression: no more than 0.026 for the first, 0.0267 for the second.

Going from A30U to C27G G73C, the nonsense suppression falls from 0.575 to no more than 0.026.

First: A13C C68G G88A
Second: U2C A13U
The nonsense suppression of the first is lower: no more than 0.026 for the first, 0.0357 for the second.

Going from A9G A54U to A9C A30G, the nonsense suppression falls from 0.196 to 0.171.

U2A C12A and C5G G59A A62C cannot be ordered by nonsense suppression: no more than 0.026 for the first, no more than 0.026 for the second.

Going from A9U G66A to U20C U57C U58G G61C, the nonsense suppression falls from 0.0305 to no more than 0.026.

U2C A24G A31C A60C C82A G85C and U20C A31C C79A G85C cannot be ordered by nonsense suppression: no more than 0.026 for the first, no more than 0.026 for the second.

G28A U35G G65U G73A C80U and C1A G19C A31G A60U U71A C72G G84U cannot be ordered by nonsense suppression: no more than 0.026 for the first, no more than 0.026 for the second.

A23C A30G C81A A87G and U2G C27U A30G C79U C83A cannot be ordered by nonsense suppression: no more than 0.026 for the first, no more than 0.026 for the second.

Compared with U8C U21G, G59A G84C is lower in nonsense suppression: 0.0903 for the first, no more than 0.026 for the second.

Compared with G66U C75A, A24C A60U is higher in nonsense suppression: 0.704 for the first, 1.07 for the second.

C27G G32U C75A C81G G88C and U2A C34A G78U G86U cannot be ordered by nonsense suppression: no more than 0.026 for the first, no more than 0.026 for the second.

A14U G61C C79U and C12A C77A G86U cannot be ordered by nonsense suppression: no more than 0.026 for the first, no more than 0.026 for the second.

Compared with A54C, A54C A74C is lower in nonsense suppression: 1.16 for the first, no more than 0.026 for the second.

Going from A9C A13G to U4C A9G, the nonsense suppression rises from 0.0462 to 0.391.

First: U57G G85C
Second: U20C U63G
The nonsense suppression of the first is lower: no more than 0.026 for the first, 0.0493 for the second.

First: C11G U63A U70G
Second: U17A G25C
The nonsense suppression of the first is lower: no more than 0.026 for the first, 0.068 for the second.

First: C11U U70G C79A
Second: A13C G78A
The nonsense suppression of the first is lower: no more than 0.026 for the first, 0.208 for the second.

Going from A9U U16G to G10A G78A, the nonsense suppression falls from 0.202 to 0.0314.

Going from U22G G73A to G19C C27G A30U U55C, the nonsense suppression falls from 0.854 to no more than 0.026.

Going from U21G U22G G28A to G26C G78U C82A, the nonsense suppression falls from 0.206 to no more than 0.026.

First: A14U A33U C34G G59C
Second: A24C A60G
The nonsense suppression of the first is lower: no more than 0.026 for the first, 0.258 for the second.

First: C1A C12G U58A
Second: C75A G78C
The nonsense suppression of the first is lower: no more than 0.026 for the first, 1 for the second.

A13U A24G G26C G32C A89C and C1G A33G U55C U71G G78C cannot be ordered by nonsense suppression: no more than 0.026 for the first, no more than 0.026 for the second.

Going from A9U G15A to C1U C5U U22C U63C, the nonsense suppression falls from 0.0449 to no more than 0.026.

Variant G61A G66C has a nonsense suppression of no more than 0.026.
